Converted amounts (≈) assume the structure as drawn.
Legend:
[1] = Cytotoxicity against mouse macrophages assessed as cell viability at 0.1 ug/mL after 18 hrs by MTT assay; assay type: cell-based, Macrophage; conditions: read-out: Activity
Method in brief: (§1)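 Murine macrophages plated at 2.5 × 10⁶ cells/mL and held 1 h at 37 °C under 5% CO₂. Nonadherent cells were then flushed off with RPMI 1640. Adherent cells were exposed in triplicate to compound at 0.1, 1.0, 10.0 or 100, medium alone (live control) or 3% tween 20 (dead control). After 18 h MTT was added for 4 h. Formazan was dissolved in DMSO and A540 read.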

[2] = Cytotoxicity against mouse macrophages assessed as cell viability at 1 ug/mL after 18 hrs by MTT assay; assay type: cell-based, Macrophage; conditions: read-out: Activity; method in brief: as §1
[3] = Cytotoxicity against mouse macrophages assessed as cell viability at 100 ug/mL after 18 hrs by MTT assay; assay type: cell-based, Macrophage; conditions: read-out: Activity; method in brief: as §1
[4] = test system: Mycobacterium tuberculosis; assay: Antimycobacterial activity against rifampin and isoniazid-susceptible Mycobacterium tuberculosis H37Rv ATCC 27294 after 5 days by Alamar blue assay; assay type: functional; conditions: 120 h
Method in brief: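 Microplate Alamar Blue assay in Middlebrook 7H9 broth; compounds serially diluted on the plate, final concentrations […]. Plates sealed and incubated 37 °C for 5 days, then 1:1 Alamar Blue reagent/10% Tween 80 added and incubated a further 24 h. Blue scored as no growth, pink as growth; MIC is the lowest concentration preventing the blue-to-pink change.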

[5] = Cytotoxicity against mouse macrophages assessed as cell viability at 10 ug/mL after 18 hrs by MTT assay; assay type: cell-based, Macrophage; conditions: read-out: Activity; method in brief: as §1

Work on `N#Cc1ccccc1/C=N/NC(=O)c1ccncc1` yielded a viability at 18 h, 0.1 ug/mL [1] of 100%, a viability at 18 h, 1 ug/mL [2] of 100% and a viability at 18 h, 100 ug/mL [3] of 95%. For the same compound, the MIC [4] was 0.62 µg/mL (≈ 2.48 µM) and the viability at 18 h, 10 ug/mL [5] was 100%.

With `O=C(N/N=C/c1ccccc1Cl)c1ccncc1` the MIC [4] was 1.25 µg/mL (≈ 4.81 µM).

Compound `O=C(N/N=C/c1ccccc1F)c1ccncc1` has an MIC [4] of 3.12 µg/mL (≈ 12.8 µM).

Compound `CO[C@H]1/C=C/O[C@@]2(C)Oc3c(C)c(O)c4c(O)c(c(/C=N/N5CCN(C)CC5)c(O)c4c3C2=O)NC(=O)/C(C)=C\C=C\[C@H](C)[C@H](O)[C@@H](C)[C@@H](O)[C@@H](C)[C@H](OC(C)=O)[C@@H]1C` [RIFAMPIN] has an MIC [4] of 1 µg/mL (≈ 1.22 µM).

Compound `O=C(N/N=C/c1ccccc1Br)c1ccncc1` has an MIC [4] of 5 µg/mL (≈ 16.4 µM).

`COc1ccc(/C=N/NC(=O)c2ccncc2)cc1` gave an MIC [4] of 5 µg/mL (≈ 19.6 µM).

Work on `O=C(N/N=C/c1ccc(Cl)cc1)c1ccncc1` yielded a viability at 18 h, 0.1 ug/mL [1] of 100%, a viability at 18 h, 1 ug/mL [2] of 97% and a viability at 18 h, 100 ug/mL [3] of 96%. The MIC [4] was 0.31 µg/mL (≈ 1.19 µM) and the viability at 18 h, 10 ug/mL [5] was 97%.

With `O=C(N/N=C/c1cccc(F)c1)c1ccncc1` the MIC [4] was 3.12 µg/mL (≈ 12.8 µM).

Compound `CCOc1ccccc1/C=N/NC(=O)c1ccncc1` has an MIC [4] of 1.25 µg/mL (≈ 4.64 µM).

With `COc1ccccc1/C=N/NC(=O)c1ccncc1` the viability at 18 h, 0.1 ug/mL [1] was 100%, the viability at 18 h, 1 ug/mL [2] was 100% and the viability at 18 h, 100 ug/mL [3] was 98%. For the same compound, the MIC [4] was 0.31 µg/mL (≈ 1.21 µM) and the viability at 18 h, 10 ug/mL [5] was 100%.

`O=C(N/N=C/c1ccc(Br)cc1)c1ccncc1` showed an MIC [4] of 5 µg/mL (≈ 16.4 µM).

With `CCOc1cccc(/C=N/NC(=O)c2ccncc2)c1` the MIC [4] was 1.25 µg/mL (≈ 4.64 µM).

Compound `O=C(N/N=C/c1ccc([N+](=O)[O-])cc1)c1ccncc1` [N'-(4-NITROBENZYLIDENE)ISONICOTINOHYDRAZIDE] has an MIC [4] of 1.25 µg/mL (≈ 4.63 µM).

`O=C(N/N=C/c1cccc([N+](=O)[O-])c1)c1ccncc1` showed an MIC [4] of 5 µg/mL (≈ 18.5 µM).

Compound `O=C(N/N=C/c1ccccc1[N+](=O)[O-])c1ccncc1` has an MIC [4] of 5 µg/mL (≈ 18.5 µM).

Compound `NNC(=O)c1ccncc1` [ISONIAZID] has an MIC [4] of 0.2 µg/mL (≈ 1.46 µM).

Work on `N#Cc1ccc(/C=N/NC(=O)c2ccncc2)cc1` yielded an MIC [4] of 5 µg/mL (≈ 20 µM).

Compound `N#Cc1cccc(/C=N/NC(=O)c2ccncc2)c1` has an MIC [4] of 1.25 µg/mL (≈ 4.99 µM).

`COc1cccc(/C=N/NC(=O)c2ccncc2)c1` showed an MIC [4] of 5 µg/mL (≈ 19.6 µM).

Work on `O=C(N/N=C/c1cccc(O)c1)c1ccncc1` yielded an MIC [4] of 1.25 µg/mL (≈ 5.18 µM).

Work on `O=C(N/N=C/c1cccc(Br)c1)c1ccncc1` yielded an MIC [4] of 2.5 µg/mL (≈ 8.22 µM).

With `O=C(N/N=C/c1ccccc1)c1ccncc1` [N'-BENZYLIDENE ISONICOTINOHYDRAZIDE] the MIC [4] was 3.12 µg/mL (≈ 13.9 µM).

In the case of `O=C(N/N=C/c1cccc(Cl)c1)c1ccncc1` [N'-(3-CHLOROBENZYLIDENE)ISONICOTINOHYDRAZIDE], the viability at 18 h, 0.1 ug/mL [1] is reported as 100%, the viability at 18 h, 1 ug/mL [2] is reported as 100% and the viability at 18 h, 100 ug/mL [3] is reported as 100%. For the same compound, the MIC [4] was 0.31 µg/mL (≈ 1.19 µM) and the viability at 18 h, 10 ug/mL [5] was 100%.

Work on `O=C(N/N=C/c1ccc(F)cc1)c1ccncc1` yielded a viability at 18 h, 0.1 ug/mL [1] of 100%, a viability at 18 h, 1 ug/mL [2] of 100% and a viability at 18 h, 100 ug/mL [3] of 96%. For the same compound, the MIC [4] was 0.31 µg/mL (≈ 1.27 µM) and the viability at 18 h, 10 ug/mL [5] was 97%.

Source: ChEMBL document CHEMBL1141661, “Synthesis and anti-mycobacterial activity of (E)-N'-(monosubstituted-benzylidene)isonicotinohydrazide derivatives” (Eur J Med Chem, 2008)
